Converted amounts (≈) assume the structure as drawn. The source made the active and inactive calls. The rule behind the calls is not given here.
Legend:
[1] = tested on: HUVEC; test: Antiinflammatory activity against TNF-alpha-induced ICAM1 protein expression in HUVEC at maximum tolerated dose pretreated for 2 hrs before TNFalpha challenge measured after 16 hrs by whole cell ELISA; assay type: functional, Homo sapiens
In short: (§1)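 Primary umbilical cord endothelial cells were pre-incubated 2 h with or without compound, then TNF-α (10 ng/mL) for 16 h (ICAM-1, VCAM-1) or 4 h (E-selectin). Whole-cell ELISA: glutaraldehyde fixation, milk block, primary antibody overnight at 4 °C, peroxidase secondary, OPD substrate, A490. IC50 read from %inhibition vs log concentration plots of three independent experiments. Single-level values were taken at the highest concentration giving >95% viability (MTT, 24 h).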

[2] = Cytotoxicity against HUVEC assessed as maximum tolerated dose for >95% cell viability after 24 hrs by MTT assay; assay type: cell-based; details: human, HUVEC cells; read-out: MTD
In short: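 Primary human umbilical vein endothelial cells (mild trypsinization), grown in M-199 with 15% heat-inactivated FCS, endothelial cell growth factor and heparin, 5% CO2. Cells attached overnight, then exposed to compounds or DMSO (0.25%) for 24 h; MTT (5 mg/mL in PBS) 4 h, formazan dissolved in DMSO, absorbance 570 nm. Also checked by trypan blue exclusion. Value is highest concentration giving >95% viability; ≥3 experiments in triplicate.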

[3] = tested on: HUVEC; test: Antiinflammatory activity against TNF-alpha-induced ICAM1 protein expression in HUVEC pretreated for 2 hrs before TNFalpha challenge measured after 16 hrs by whole cell ELISA; assay type: functional, cell-based; details: Homo sapiens; in short: as §1
[4] = Antiinflammatory activity against TNF-alpha-induced VCAM-1 protein expression in HUVEC by ELISA
[5] = tested on: HUVEC; test: Antiinflammatory activity against TNF-alpha-induced neutrophil adhesion in HUVEC at 2.5 to 20 ug/ml pretreated for 2 hrs before TNFalpha challenge measured after 6 hrs by calorimetric analysis; assay type: functional, Homo sapiens
In short: (§2)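 A confluent endothelial monolayer was pretreated ±compound for 2 h, then given TNF-α (10 ng/mL) for 6 h. Neutrophils from healthy donor blood (dextran sedimentation, Ficoll-Hypaque, hypotonic RBC lysis; 6 × 10^4/well) were added for 1 h at 37 °C under static conditions. After washing, bound cells were detected with OPD/CTAB/aminotriazole substrate at A490. Mean ± SD of 3 independent experiments.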

[6] = tested on: HUVEC; test: Antiinflammatory activity against LPS-induced E-selectin protein expression in HUVEC at 2.5 to 20 ug/ml pretreated for 2 hrs before LPS challenge measured after 4 hrs by whole cell ELISA; assay type: functional, cell-based; details: Homo sapiens
In short: (§3)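 Primary human umbilical cord endothelial cells (isolated by mild trypsinization, grown in M-199 with 15% heat-inactivated FCS, endothelial cell growth factor, heparin) pre-incubated 2 h with compound, then LPS ([…]) for 4 h (E-selectin) or 16 h (VCAM-1). Cells fixed with 1.0% glutaraldehyde, blocked with 3.0% milk, primary antibody overnight at 4 °C, peroxidase secondary, o-phenylenediamine substrate at pH 4.5, absorbance 490 nm.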

[7] = tested on: HUVEC; test: Antiinflammatory activity against TNF-alpha-induced E-selectin protein expression in HUVEC at 20 ug/ml pretreated for 2 hrs before TNFalpha challenge measured after 4 hrs by flow cytometry; assay type: functional; details: Homo sapiens
In short: (§4)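 Endothelial cells were treated ±compound ([…]) for 2 h, then TNF-α (10 ng/mL). E-selectin was read at 4 h, ICAM-1 and VCAM-1 at 16 h. Cells were dislodged, stained with specific or control IgG antibody (30 min, 4 °C) and then FITC anti-mouse IgG. Autofluorescence was subtracted and mean fluorescence intensity taken from three independent experiments.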

[8] = tested on: HUVEC; test: Antiinflammatory activity against TNF-alpha-induced ICAM1 protein expression in HUVEC at 20 ug/ml pretreated for 2 hrs before TNFalpha challenge measured after 16 hrs by flow cytometry; assay type: functional; details: Homo sapiens; in short: as §4
[9] = tested on: HUVEC; test: Antiinflammatory activity against TNF-alpha-induced E-selectin protein expression in HUVEC at 2.5 to 20 ug/ml pretreated for 2 hrs before TNFalpha challenge measured after 4 hrs by whole cell ELISA; assay type: functional, cell-based; details: Homo sapiens; in short: as §1
[10] = tested on: HUVEC; test: Antiinflammatory activity against LPS-induced VCAM-1 protein expression in HUVEC pretreated for 2 hrs before LPS challenge measured after 16 hrs by whole cell ELISA; assay type: functional, cell-based; details: Homo sapiens; in short: as §3
[11] = tested on: HUVEC; test: Antiinflammatory activity against TNF-alpha-induced neutrophil adhesion in HUVEC pretreated for 2 hrs before TNFalpha challenge measured after 6 hrs by calorimetric analysis; assay type: functional, cell-based; details: Homo sapiens; in short: as §2
[12] = tested on: HUVEC; test: Antiinflammatory activity against TNF-alpha-induced VCAM-1 protein expression in HUVEC pretreated for 2 hrs before TNFalpha challenge measured after 16 hrs by whole cell ELISA; assay type: functional, cell-based; details: Homo sapiens; in short: as §1
[13] = tested on: HUVEC; test: Antiinflammatory activity against TNF-alpha-induced VCAM-1 protein expression in HUVEC at 20 ug/ml pretreated for 2 hrs before TNFalpha challenge measured after 16 hrs by flow cytometry; assay type: functional; details: Homo sapiens; in short: as §4

| Compound | inhibition (INH) [1] [%] | MNTC at 24 h [2] [µg/mL] | IC50 [3] [µg/mL] | also measured |
| --- | --- | --- | --- | --- |
| O=C(/C=C/c1ccccc1)SCc1ccccc1 [BENZYL THIOCINNAMATE] | 40 | 60 |  |  |
| COc1cc(CCC(=O)SCc2ccccc2)cc(OC)c1OC | 45 | 60 |  |  |
| CCCCCCCCSC(=O)/C=C/c1cc(OC)ccc1OC | 30 | 50 |  |  |
| COc1ccc(CCC(=O)OC(C)C)cc1OC | 30 | 110 |  |  |
| CCCCCCCCOC(=O)/C=C/c1ccccc1 [OCTYL CINNAMATE] | 35 | 70 |  |  |
| CCOC(=O)/C=C/c1ccccc1 [ETHYL CINNAMATE] | 85 | 130 | 95 (≈ 539 µM) |  |
| O=C(/C=C/c1ccccc1)Sc1ccccc1 [PHENYL THIOCINNAMATE] | 65 | 70 | 55 (≈ 229 µM) |  |
| COc1ccc(OC)c(/C=C/C(=O)SCc2ccccc2)c1 | 50 | 60 | 60 (≈ 191 µM) |  |
| CCCOC(=O)/C=C/c1ccccc1 [PROPYL CINNAMATE] | 70 | 140 | 100 (≈ 526 µM) |  |
| CCCCCCCCSC(=O)CCc1cc(OC)c(OC)c(OC)c1 | 40 | 80 |  |  |
| COc1cc(/C=C/C(=O)Sc2ccccc2)cc(OC)c1OC | 85 | 50 | 30 (≈ 90.8 µM) |  |
| CCCOC(=O)/C=C/c1cc(OC)c(OC)c(OC)c1 | 62 | 120 | 100 (≈ 357 µM) |  |
| CCCCCCCCSC(=O)/C=C/c1cc(OC)c(OC)c(OC)c1 | 46 | 70 |  |  |
| CCSC(=O)/C=C/c1cc(OC)ccc1OC | 70 | 50 | 35 (≈ 139 µM) |  |
| CCCCOC(=S)/C=C/c1ccccc1 [BUTYL THIONOCINNAMATE] | 70 | 85 | 55 (≈ 250 µM) |  |
| CCCSC(=O)/C=C/c1cc(OC)ccc1OC | 55 | 50 | 45 (≈ 169 µM) |  |
| CCCOC(=O)CCc1cc(OC)c(OC)c(OC)c1 | 62 | 120 | 110 (≈ 390 µM) |  |
| CCOC(=O)/C=C/c1cc(OC)c(OC)c(OC)c1 | 90 | 50 | 25 (≈ 93.9 µM) |  |
| CCCOC(=O)CCc1ccc(OC)c(OC)c1 | 55 | 100 | 90 (≈ 357 µM) |  |
| CCOC(=O)CCc1cc(OC)c(OC)c(OC)c1 | 50 | 110 | 110 (≈ 410 µM) |  |
| CCSC(=O)CCc1cc(OC)c(OC)c(OC)c1 | 50 | 60 | 60 (≈ 211 µM) |  |
| Nc1ccc(O)c(C(=O)O)c1 [MESALAMINE] |  |  |  | IC50 [4]: 16 mM |

| Compound | inhibition (INH) [1] [%] | MNTC at 24 h [2] [µg/mL] | IC50 [3] [µg/mL] | also measured |
| --- | --- | --- | --- | --- |
| COc1cc(/C=C/C(=O)SCc2ccccc2)cc(OC)c1OC | 75 | 40 | 20 (≈ 58.1 µM) |  |
| COc1cc(CCC(=O)OC(C)C)cc(OC)c1OC | 40 | 65 |  |  |
| CCOC(=S)/C=C/c1cc(OC)c(OC)c(OC)c1 | 95 | 20 | 10 (≈ 35.4 µM) | inhibition (INH) [5]: >95%; inhibition [6]: Active; IC50 [4]: 0.04 mM; inhibition at 20 µg/mL [7]: > 95%; inhibition at 20 µg/mL [8]: > 95%; inhibition [3]: Dose-dependent effect; inhibition [9]: Active; inhibition [10]: Active; inhibition [11]: Dose-dependent effect; inhibition [12]: Dose-dependent effect; inhibition at 20 µg/mL [13]: > 95% |
| COc1ccc(OC)c(/C=C/C(=O)Oc2ccccc2)c1 | 30 | 60 |  |  |
| CCCSC(=O)/C=C/c1cc(OC)c(OC)c(OC)c1 | 50 | 70 | 70 (≈ 236 µM) |  |
| COc1ccc(OC)c(/C=C/C(=O)OC(C)C)c1 | 35 | 120 |  |  |
| CCCOC(=S)/C=C/c1cc(OC)c(OC)c(OC)c1 | 80 | 30 | 17 (≈ 57.4 µM) |  |
| COc1cc(/C=C/C(=O)Oc2ccccc2)cc(OC)c1OC | 40 | 45 |  |  |
| CC(=O)Oc1ccccc1C(=O)O [ASPIRIN] |  |  |  | IC50 [4]: 6 mM |
| CCCCCCCCSC(=O)/C=C/c1ccccc1 [OCTYL THIOCINNAMATE] | 45 | 60 |  |  |
| CCOC(=S)/C=C/c1cc(OC)ccc1OC | 80 | 25 | 15 (≈ 59.4 µM) |  |
| COc1cc(/C=C/C(=O)OC(C)C)cc(OC)c1OC | 80 | 65 | 45 (≈ 161 µM) |  |
| CCOC(=S)/C=C/c1ccccc1 [ETHYL THIONOCINNAMATE] | 90 | 50 | 22 (≈ 114 µM) |  |
| CC(C)OC(=S)/C=C/c1ccccc1 [ISOPROPYL THIONOCINNAMATE] | 80 | 35 | 20 (≈ 96.9 µM) |  |
| CCCOC(=S)/C=C/c1ccccc1 [PROPYL THIONOCINNAMATE] | 75 | 80 | 50 (≈ 242 µM) |  |
| CCCCOC(=O)/C=C/c1ccccc1 [BUTYL CINNAMATE] | 55 | 140 | 125 (≈ 612 µM) |  |
| CCSC(=O)/C=C/c1cc(OC)c(OC)c(OC)c1 | 65 | 30 | 25 (≈ 88.5 µM) |  |
| CCCOC(=S)/C=C/c1cc(OC)ccc1OC | 70 | 40 | 25 (≈ 93.9 µM) |  |
| CCCOC(=O)/C=C/c1cc(OC)ccc1OC | 55 | 120 | 110 (≈ 439 µM) |  |
| O=C(/C=C/c1ccccc1)OCc1ccccc1 [BENZYL CINNAMATE] | 50 | 70 | 70 (≈ 294 µM) |  |
| COc1cccc(/C=C/C(=O)OC(C)C)c1O | 30 | 120 |  |  |
| CCSC(=O)/C=C/c1ccccc1 [ETHYL THIOCINNAMATE] | 55 | 50 | 47 (≈ 244 µM) |  |

From ChEMBL document CHEMBL1909575, “Novel natural product-based cinnamates and their thio and thiono analogs as potent inhibitors of cell adhesion molecules on human endothelial cells” (Eur J Med Chem, 2011)
